Laboratory results: ChEMBL document CHEMBL4689842, “EUbOPEN Chemogenomics Library wave 1” (2021)

System: U2OS
Assay: Multiplex assay against U2OS
Type: toxicity, cell-based
Details: human
Summary of the method: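 Live cells were stained at seeding with Hoechst33342, BioTracker Green Microtubule Cytoskeleton Dye, MitoTracker Red and Annexin V Alexa Fluor 680. Following compound addition, they were imaged on a CQ1 microscope at 37°C and 5% CO2 and gated by CellPathfinder machine learning into Hoechst high-intensity objects or normal cells, with normal cells split into healthy, pyknosed or fragmented nuclei and pyknosed cells into mitotic or apoptotic. Tubulin, mitochondrial-mass and membrane-permeability phenotypes are per cents of healthy-nucleus cells.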

[1] = 12 h, 1 µM, compound concentration 1 uM, replicate 1
[2] = 12 h, 1 µM, compound concentration 1 uM, replicate 2
[3] = 12 h, 10 µM, compound concentration 10 uM, replicate 1
[4] = 12 h, 10 µM, compound concentration 10 uM, replicate 2
[5] = 24 h, 1 µM, compound concentration 1 uM, replicate 1
[6] = 24 h, 1 µM, compound concentration 1 uM, replicate 2
[7] = 24 h, 10 µM, compound concentration 10 uM, replicate 1
[8] = 24 h, 10 µM, compound concentration 10 uM, replicate 2
[9] = 48 h, 1 µM, compound concentration 1 uM, replicate 1
[10] = 48 h, 1 µM, compound concentration 1 uM, replicate 2
[11] = 48 h, 10 µM, compound concentration 10 uM, replicate 1
[12] = 48 h, 10 µM, compound concentration 10 uM, replicate 2

CN(C)CC#Cc1ccc(OCCCc2sc(N3CCc4cccc(C(=O)Nc5nc6ccccc6s5)c4C3)nc2C(=O)O)c(F)c1 [A-1155463]
Population Apoptotic (%) [1]: 63% | Population Fragmented Nuclei (%) [1]: 13% | Population Healthy Nuclei (%) [1]: 65% | Population Hoechst High Intensity Objects (%) [1]: 12% | Population Membrane Permeable-Phenotype (%) [1]: 14% | Population Mitochondria Different-Phenotype (%) [1]: 14% | Population Mitotic Cells (%) [1]: 36% | Population Normal (%) [1]: 87% | Population Pyknosed Nuclei (%) [1]: 21% | Population Tubulin-Different-Phenotype (%) [1]: 11% | Total Cell Count [1]: 175 | Population Apoptotic (%) [2]: 66% | Population Fragmented Nuclei (%) [2]: 39% | Population Healthy Nuclei (%) [2]: 53% | Population Hoechst High Intensity Objects (%) [2]: 4% | Population Membrane Permeable-Phenotype (%) [2]: 13% | Population Mitochondria Different-Phenotype (%) [2]: 31% | Population Mitotic Cells (%) [2]: 33% | Population Normal (%) [2]: 95% | Population Pyknosed Nuclei (%) [2]: 7% | Population Tubulin-Different-Phenotype (%) [2]: 27% | Total Cell Count [2]: 86 | Population Apoptotic (%) [3]: 61% | Population Fragmented Nuclei (%) [3]: 25% | Population Healthy Nuclei (%) [3]: 55% | Population Hoechst High Intensity Objects (%) [3]: 6% | Population Membrane Permeable-Phenotype (%) [3]: 8% | Population Mitochondria Different-Phenotype (%) [3]: 15% | Population Mitotic Cells (%) [3]: 38% | Population Normal (%) [3]: 93% | Population Pyknosed Nuclei (%) [3]: 19% | Population Tubulin-Different-Phenotype (%) [3]: 13% | Total Cell Count [3]: 189 | Population Apoptotic (%) [4]: 86% | Population Fragmented Nuclei (%) [4]: 33% | Population Healthy Nuclei (%) [4]: 42% | Population Hoechst High Intensity Objects (%) [4]: 5% | Population Membrane Permeable-Phenotype (%) [4]: 24% | Population Mitochondria Different-Phenotype (%) [4]: 16% | Population Mitotic Cells (%) [4]: 13% | Population Normal (%) [4]: 94% | Population Pyknosed Nuclei (%) [4]: 23% | Population Tubulin-Different-Phenotype (%) [4]: 25% | Total Cell Count [4]: 133 | Population Apoptotic (%) [5]: 47% | Population Fragmented Nuclei (%) [5]: 19% | Population Healthy Nuclei (%) [5]: 58% | Population Hoechst High Intensity Objects (%) [5]: 5% | Population Membrane Permeable-Phenotype (%) [5]: 11% | Population Mitochondria Different-Phenotype (%) [5]: 15% | Population Mitotic Cells (%) [5]: 52% | Population Normal (%) [5]: 94% | Population Pyknosed Nuclei (%) [5]: 21% | Population Tubulin-Different-Phenotype (%) [5]: 6% | Total Cell Count [5]: 222 | Population Apoptotic (%) [6]: 50% | Population Fragmented Nuclei (%) [6]: 36% | Population Healthy Nuclei (%) [6]: 54% | Population Hoechst High Intensity Objects (%) [6]: 7% | Population Membrane Permeable-Phenotype (%) [6]: 13% | Population Mitochondria Different-Phenotype (%) [6]: 32% | Population Mitotic Cells (%) [6]: 50% | Population Normal (%) [6]: 92% | Population Pyknosed Nuclei (%) [6]: 9% | Population Tubulin-Different-Phenotype (%) [6]: 28% | Total Cell Count [6]: 92 | Population Apoptotic (%) [7]: 58% | Population Fragmented Nuclei (%) [7]: 20% | Population Healthy Nuclei (%) [7]: 51% | Population Hoechst High Intensity Objects (%) [7]: 5% | Population Membrane Permeable-Phenotype (%) [7]: 13% | Population Mitochondria Different-Phenotype (%) [7]: 23% | Population Mitotic Cells (%) [7]: 41% | Population Normal (%) [7]: 94% | Population Pyknosed Nuclei (%) [7]: 27% | Population Tubulin-Different-Phenotype (%) [7]: 12% | Total Cell Count [7]: 194 | Population Apoptotic (%) [8]: 81% | Population Fragmented Nuclei (%) [8]: 32% | Population Healthy Nuclei (%) [8]: 45% | Population Hoechst High Intensity Objects (%) [8]: 10% | Population Membrane Permeable-Phenotype (%) [8]: 20% | Population Mitochondria Different-Phenotype (%) [8]: 14% | Population Mitotic Cells (%) [8]: 18% | Population Normal (%) [8]: 89% | Population Pyknosed Nuclei (%) [8]: 22% | Population Tubulin-Different-Phenotype (%) [8]: 21% | Total Cell Count [8]: 135 | Population Apoptotic (%) [9]: 67% | Population Fragmented Nuclei (%) [9]: 24% | Population Healthy Nuclei (%) [9]: 46% | Population Hoechst High Intensity Objects (%) [9]: 10% | Population Membrane Permeable-Phenotype (%) [9]: 7% | Population Mitochondria Different-Phenotype (%) [9]: 18% | Population Mitotic Cells (%) [9]: 32% | Population Normal (%) [9]: 89% | Population Pyknosed Nuclei (%) [9]: 29% | Population Tubulin-Different-Phenotype (%) [9]: 10% | Total Cell Count [9]: 285 | Population Apoptotic (%) [10]: 77% | Population Fragmented Nuclei (%) [10]: 28% | Population Healthy Nuclei (%) [10]: 51% | Population Hoechst High Intensity Objects (%) [10]: 5% | Population Membrane Permeable-Phenotype (%) [10]: 19% | Population Mitochondria Different-Phenotype (%) [10]: 43% | Population Mitotic Cells (%) [10]: 22% | Population Normal (%) [10]: 94% | Population Pyknosed Nuclei (%) [10]: 20% | Population Tubulin-Different-Phenotype (%) [10]: 36% | Total Cell Count [10]: 117 | Population Apoptotic (%) [11]: 74% | Population Fragmented Nuclei (%) [11]: 26% | Population Healthy Nuclei (%) [11]: 32% | Population Hoechst High Intensity Objects (%) [11]: 9% | Population Membrane Permeable-Phenotype (%) [11]: 23% | Population Mitochondria Different-Phenotype (%) [11]: 38% | Population Mitotic Cells (%) [11]: 25% | Population Normal (%) [11]: 90% | Population Pyknosed Nuclei (%) [11]: 40% | Population Tubulin-Different-Phenotype (%) [11]: 11% | Total Cell Count [11]: 246 | Population Apoptotic (%) [12]: 81% | Population Fragmented Nuclei (%) [12]: 34% | Population Healthy Nuclei (%) [12]: 35% | Population Hoechst High Intensity Objects (%) [12]: 8% | Population Membrane Permeable-Phenotype (%) [12]: 57% | Population Mitochondria Different-Phenotype (%) [12]: 51% | Population Mitotic Cells (%) [12]: 18% | Population Normal (%) [12]: 91% | Population Pyknosed Nuclei (%) [12]: 29% | Population Tubulin-Different-Phenotype (%) [12]: 57% | Total Cell Count [12]: 139
